In paper PMC6420351 (ACS chemical biology, 2019):

Assays:
CRBP1 [1] = target: T1, CRBP1 (Homo sapiens, UniProt P09455); assay: Fluorescence atROL-replacing; type: binding; details: for binding to CRBP1: fluorescence titration of holo-CRBP1, 0–10 μM range for O-1918
T1 sequence (P09455 1-135): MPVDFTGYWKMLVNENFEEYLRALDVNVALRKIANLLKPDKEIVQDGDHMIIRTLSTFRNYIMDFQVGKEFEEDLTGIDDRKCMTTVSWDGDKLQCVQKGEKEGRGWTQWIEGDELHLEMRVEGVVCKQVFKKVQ

cannabinoid receptor 1 = details: cited from earlier work
rodents = details: previous studies of wound healing, vasodilation, diabetes; cited from earlier work
CRBP3 = target: T2, CRBP3 (Homo sapiens, UniProt P82980); assay: Co-crystallization / X-ray structure of CRBP3 with ligand; type: binding; details: crystal structure PDB 6E5W
T2 sequence (P82980 1-135): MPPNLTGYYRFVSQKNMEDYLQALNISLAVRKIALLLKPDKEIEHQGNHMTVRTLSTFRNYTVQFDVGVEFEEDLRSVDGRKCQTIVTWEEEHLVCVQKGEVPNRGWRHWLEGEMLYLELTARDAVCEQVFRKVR
In short: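 Apo-CRBP3 (8 mg mL−1) preincubated 15 min with 300 μM test compound. Drops made from 1 μL protein plus 1 μL 0.2 M sodium malonate pH 5.0, 20% PEG 3350 (w/v). Grown by sitting-drop vapour diffusion at RT.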

[2] = Detection and quantification of abn-CBD in the ocular tissues; type: in vivo, Balb/cJ mice
In short: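 Balb/cJ mice (5–8 weeks, dark-adapted ≥24 h) given a single i.p. 15 mg kg−1 dose. At 1–15 h mice were anaesthetised with ketamine and PBS-perfused. Eyes homogenised in PBS/methanol with 100 pmol deuterated test-compound internal standard, then hexane-extracted, dried and redissolved in ethanol. Quantified by LC/MS on a C18 column (70–100% methanol/water over 10 min), positive-mode ESI ion trap.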

[3] = test system: visual cycle retinoid flow; assay: Visual chromophore regeneration after flash; type: in vivo, Balb/cJ mice; details: 0.25 mg of compound 1.5 h prior to flash bleaching 75% of rhodopsin
In short: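 Dark-adapted (≥24 h) Balb/cJ mice given 0.25 mg test compound or DMSO 1.5 h before a flash bleaching 75% of rhodopsin. Kept dark, euthanised 1 min–8 h later; eyes frozen in liquid nitrogen. Under dim red light, eyes homogenised in 40 mM hydroxylamine in PBS/methanol (20 min RT), then hexane-extracted. Normal-phase HPLC (step ethyl acetate/hexane gradient) read at 325 and 360 nm, quantified against standards; n = 4, mean ± sd.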

CRBP2 = target: T3, CRBP2 (Homo sapiens, UniProt P50120); assay: Fluorescence-binding assay with CRBP2
T3 sequence (P50120 1-134): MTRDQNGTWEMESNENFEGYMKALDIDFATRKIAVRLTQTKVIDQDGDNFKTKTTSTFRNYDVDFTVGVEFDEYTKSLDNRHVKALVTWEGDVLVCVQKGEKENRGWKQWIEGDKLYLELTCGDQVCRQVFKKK

CRBP4 = target: T4, CRBP4 (Homo sapiens, UniProt Q96R05); assay: Co-crystallization / X-ray structure of CRBP4 with ligand; type: binding; details: crystal structure PDB 6E6K
T4 sequence (Q96R05 1-134): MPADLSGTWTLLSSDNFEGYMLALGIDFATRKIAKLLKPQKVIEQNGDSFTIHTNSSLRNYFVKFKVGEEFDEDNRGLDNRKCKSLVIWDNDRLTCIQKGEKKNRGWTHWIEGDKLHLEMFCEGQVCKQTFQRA
In short: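 CRBP4 purified with a final 0–0.5 M NaCl gradient in 10 mM Tris/HCl pH 8.0, then concentrated to 6 mg mL−1. Protein preincubated with test compound. Crystallised in 0.2 M NaCl, 0.1 M BisTris pH 6.5, 25% PEG 3350 (w/v) by sitting-drop vapour diffusion at RT.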

cannabinoid receptor 2 = details: cited from earlier work
RPE65 = RPE65 (Bos taurus, UniProt Q28175); assay: RPE65 isomerization activity assay in RPE microsomes; type: biochemical; details: bovine RPE microsomes preincubated with 10–50 μM
Chain of RPE65 (Q28175 whole entry): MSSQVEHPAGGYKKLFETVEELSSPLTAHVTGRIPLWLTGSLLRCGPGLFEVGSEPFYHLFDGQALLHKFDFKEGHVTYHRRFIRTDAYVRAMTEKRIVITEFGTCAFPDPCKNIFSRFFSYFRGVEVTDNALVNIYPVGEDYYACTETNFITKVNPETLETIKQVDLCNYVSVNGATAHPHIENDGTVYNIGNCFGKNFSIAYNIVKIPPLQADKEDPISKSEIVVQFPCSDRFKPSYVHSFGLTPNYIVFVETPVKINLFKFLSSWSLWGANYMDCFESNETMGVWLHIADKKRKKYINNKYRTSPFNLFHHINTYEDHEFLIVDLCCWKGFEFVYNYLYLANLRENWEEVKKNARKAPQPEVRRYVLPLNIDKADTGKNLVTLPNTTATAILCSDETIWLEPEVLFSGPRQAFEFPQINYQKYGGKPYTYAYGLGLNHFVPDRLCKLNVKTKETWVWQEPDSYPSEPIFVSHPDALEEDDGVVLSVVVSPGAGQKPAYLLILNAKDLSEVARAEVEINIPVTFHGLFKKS
In short: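 UV-bleached bovine RPE microsomes were the RPE65 source, reacting in the presence of CRALBP. Microsomes preincubated with 10–50 μM test compound (1:1 to 1:5 molar excess). Reaction started with atROL (final 10 μM) and run at 30 °C for 30 min. Products extracted with hexane and analysed by normal-phase HPLC.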

[4] = test system: light-induced retinal damage; assay: Bright light-induced retinal degeneration; type: in vivo, Balb/cJ mice; details: IP injection 1.5 h prior to light; OCT and histology a week later
RDH5 = target: T5, RDH5 (Bos taurus, UniProt Q27979); assay: 11-cis-retinol oxidation assay in RPE microsomes; type: biochemical; details: bovine RPE microsomes preincubated with 10–50 μM
T5 sequence (Q27979 1-318): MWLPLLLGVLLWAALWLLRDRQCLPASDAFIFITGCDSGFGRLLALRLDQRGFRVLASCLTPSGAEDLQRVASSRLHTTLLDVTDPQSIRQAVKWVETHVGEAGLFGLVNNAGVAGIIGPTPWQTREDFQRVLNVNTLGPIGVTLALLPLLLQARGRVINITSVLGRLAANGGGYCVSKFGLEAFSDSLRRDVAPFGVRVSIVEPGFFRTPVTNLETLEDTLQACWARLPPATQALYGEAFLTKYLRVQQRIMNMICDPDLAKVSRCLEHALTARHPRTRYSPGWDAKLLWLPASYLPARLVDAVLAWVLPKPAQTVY
In short: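 Bovine RPE microsomes (~100 μg total protein) preincubated with 10–50 μM test compound (1:1 to 1:5 molar excess) in 20 mM Tris/HCl pH 8.0, 1% BSA, 20 μM NAD+. 11-cis-Retinol (10 μM) added; 30 °C, 10 min. Stopped with methanol containing 40 mM hydroxylamine, 15 min RT. Hexane extract run on normal-phase HPLC (isocratic 10% ethyl acetate/hexane), detected at 325 nm.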

LRAT = target: T6, LRAT (Bos taurus, UniProt Q9BGL2); assay: Retinol esterification assay in RPE microsomes; type: biochemical; details: bovine RPE microsomes preincubated with 10–50 μM
T6 sequence (Q9BGL2 1-230): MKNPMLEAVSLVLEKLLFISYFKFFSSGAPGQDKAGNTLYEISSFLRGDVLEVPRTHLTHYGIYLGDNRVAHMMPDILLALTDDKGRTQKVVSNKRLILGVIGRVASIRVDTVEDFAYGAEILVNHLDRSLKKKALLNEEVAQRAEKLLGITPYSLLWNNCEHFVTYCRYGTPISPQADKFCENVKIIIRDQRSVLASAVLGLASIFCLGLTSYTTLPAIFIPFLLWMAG
In short: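 UV-treated bovine RPE microsomes (~100 μg total protein) in 20 mM Tris/HCl pH 7.4, 1 mM DTT, 1% BSA. Test compound (10, 20 or 50 μM) added before atROL (final 10 μM). Initial rate taken after 5 min at RT, quenched with methanol, extracted with hexane. Normal-phase HPLC (isocratic 10% ethyl acetate/hexane, 325 nm). Retinyl esters quantified against synthetic standards.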

[5] = test system: recovery of visual sensitivity; assay: Scotopic full-field ERG recovery after photobleach; type: in vivo, Balb/cJ mice; details: 30 mg/kg; ERG 4 h after flash bleaching ~50% of visual pigment
CRBP1 [6] = details: read-out: affinity for atROL; cited from earlier work

C=C(C)[C@@H]1CCC(C)=CC1c1c(O)cc(C)cc1O (stereo partly drawn) [CBDO, 5-methyl-2-[(6R)-3-methyl-6-prop-1-en-2-ylcyclohex-2-en-1-yl]benzene-1,3-diol]
Ki (CRBP1 [1]): ~1700 nM | fold increase of the Ki value (CRBP1 [1]; further increase relative to abn-CBDO): 6.3 fold

C=C(C)[C@@H]1CCC(C)=C[C@H]1c1c(OC)cc(C)cc1OC [O-1918, 1,3-dimethoxy-5-methyl-2-[(1R,6R)-3-methyl-6-prop-1-en-2-ylcyclohex-2-en-1-yl]benzene]
binding to CRBP1 (CRBP1 [1]): abolished the meaningful binding

C=C(C)[C@@H]1CCC(C)=C[C@H]1c1c(O)cc(O)cc1CCCCC [abn-CBD, 4-[(1R,6R)-3-Methyl-6-prop-1-en-2-ylcyclohex-2-en-1-yl]-5-pentylbenzene-1,3-diol]
interaction with cannabinoid receptor 1 (cannabinoid receptor 1): does not interact | toxicity in rodents (rodents): did not report toxicity | binding to CRBP3 (CRBP3): bind abn-CBD similarly to CRBP1 | half-life ([2]; Balb/cJ, mouse, eye (PBS-perfused, homogenised), ip, 15 mg/kg): ~7 h | time of maximum ocular level after the injection ([2]; single IP dose 15 mg kg^−1): 2 h | maximum ocular level ([2]; single IP dose 15 mg kg^−1, PBS-perfused mouse eyes): 58 pmol/eye | atROL level during chromophore regeneration [3]: transient accumulation of atROL | rate of 11-cis-retinal regeneration [3]: noticeably slower | rate of all-trans-retinal clearance vs control [3]: no differences | interaction with CRBP2 (CRBP2): absence of interaction | binding to CRBP4 (CRBP4): bind abn-CBD similarly to CRBP1 | interaction with cannabinoid receptor 2 (cannabinoid receptor 2): does not interact | effect on RPE65 enzymatic activity (RPE65): did not cause a measurable decline | protection against light-induced retinal damage [4]: largely protected against the light-induced retinal damage | effect on RDH5 enzymatic activity (RDH5): did not cause a measurable decline | Ki (CRBP1 [1]): ~67 nM | effect on LRAT enzymatic activity (LRAT): did not cause a measurable decline | recovery of a-wave and b-wave amplitudes after light illumination [5]: slower

C=C(C)[C@@H]1CCC(C)=C[C@H]1c1c(C)cc(O)cc1O [abn-CBDO, 5-methyl-4-[(1R,6R)-3-methyl-6-prop-1-en-2-ylcyclohex-2-en-1-yl]benzene-1,3-diol]
apparent affinity lowered compared with abn-CBD (CRBP1 [1]; fold change of Ki vs abn-CBD): 4.3 times

CC1=C(/C=C/C(C)=C/C=C/C(C)=C/CO)C(C)(C)CCC1 [atROL, all-trans-retinol]
Kd (CRBP1 [6]): < 1 nM | Ki (CRBP1 [1]): ~34 nM

C=C(C)[C@H]1CC=C(C)CC1 [limonene]
binding to CRBP1 (CRBP1 [1]): did not observe limonene interacting
